Experimental data as given in ChEMBL document CHEMBL1149665, “Synthesis and biological evaluation of cepharadiones A and B and related dioxoaporphines” (2007).
≈ marks a conversion by molar mass, not a printed value.

Legend:
Format in all cases: functional
BXPC-3 = test: Growth inhibition of human BXPC3 cells after 48 hrs by SRB assay; conditions: BXPC-3, 48 h
Summary of the method: (§1)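 Cells seeded in 5% fetal bovine serum/RPMI1640 and incubated 24 h before serial compound dilutions were added. After 48 h exposure, cells were fixed with trichloroacetic acid and stained with sulforhodamine B (NCI standard SRB protocol), and optical density was read. GI50, the concentration causing 50% reduction in net protein increase, was calculated from the optical density data; values reported in µg/mL.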

MCF7 = test: Growth inhibition of human MCF7 cells after 48 hrs by SRB assay; conditions: MCF7, 48 h; summary of the method: as §1
SF-268 = test: Growth inhibition of human SF268 cells after 48 hrs by SRB assay; conditions: SF-268, 48 h; summary of the method: as §1
NCI-H460 = test: Growth inhibition of human NCI-H460 cells after 48 hrs by SRB assay; conditions: NCI-H460, 48 h; summary of the method: as §1
KM-20L2 = test: Growth inhibition of human KM20L2 cells after 48 hrs by SRB assay; conditions: KM-20L2, 48 h; summary of the method: as §1
DU-145 = test: Growth inhibition of human DU145 cells after 48 hrs by SRB assay; conditions: DU-145, 48 h; summary of the method: as §1

Row | SMILES | GI50 (BXPC-3) [µg/mL] | GI50 (MCF7) [µg/mL] | GI50 (SF-268) [µg/mL] | GI50 (NCI-H460) [µg/mL] | GI50 (KM-20L2) [µg/mL] | GI50 (DU-145) [µg/mL]
1 | Cc1cc2c3c(cc4ccccc4c3c1C)N(C)C(=O)C2=O | > 10 | 8.4 (≈ 29 µM) | 0.7 (≈ 2.42 µM) | 2.3 (≈ 7.95 µM) | 4.2 (≈ 14.5 µM) | > 10
2 | CCOc1ccc2c3c(cc4ccccc4c13)N(C)C(=O)C2=O | > 10 | > 10 | > 10 | > 10 | > 10 | > 10
3 | CN1C(=O)C(=O)c2cc3c(c4c2c1cc1ccccc14)OCO3 [CEPHARADIONE A] | > 10 | 6.3 (≈ 20.6 µM) | 2.9 (≈ 9.5 µM) | 2.5 (≈ 8.19 µM) | 17.3 (≈ 56.7 µM) | 4.3 (≈ 14.1 µM)
4 | COc1cc2c3c(cc4ccccc4c3c1OC)N(C)C(=O)C2=O [CEPHARADIONE B] | > 10 | > 10 | 22.8 (≈ 71 µM) | > 10 | > 10 | 36.1 (≈ 112 µM)
5 | COc1ccc2c3c(cc4ccccc4c13)N(C)C(=O)C2=O | 1.6 (≈ 5.49 µM) | 0.66 (≈ 2.27 µM) | 0.42 (≈ 1.44 µM) | 0.46 (≈ 1.58 µM) | 0.82 (≈ 2.81 µM) | 1.3 (≈ 4.46 µM)
